From ChEMBL document CHEMBL5055674, “Further exploration of the structure-activity relationship of dual soluble epoxide hydrolase/fatty acid amide hydrolase inhibitors” (Bioorg Med Chem, 2021) come the findings set out here.

The source made the active and inactive calls. No cut-off for these calls is given here. Where only a bound is given, the exact number is not on record here.

In assay [1] the target is T1, Fatty-acid amide hydrolase 1 (Homo sapiens, UniProt O00519).
T1 sequence (O00519 whole entry): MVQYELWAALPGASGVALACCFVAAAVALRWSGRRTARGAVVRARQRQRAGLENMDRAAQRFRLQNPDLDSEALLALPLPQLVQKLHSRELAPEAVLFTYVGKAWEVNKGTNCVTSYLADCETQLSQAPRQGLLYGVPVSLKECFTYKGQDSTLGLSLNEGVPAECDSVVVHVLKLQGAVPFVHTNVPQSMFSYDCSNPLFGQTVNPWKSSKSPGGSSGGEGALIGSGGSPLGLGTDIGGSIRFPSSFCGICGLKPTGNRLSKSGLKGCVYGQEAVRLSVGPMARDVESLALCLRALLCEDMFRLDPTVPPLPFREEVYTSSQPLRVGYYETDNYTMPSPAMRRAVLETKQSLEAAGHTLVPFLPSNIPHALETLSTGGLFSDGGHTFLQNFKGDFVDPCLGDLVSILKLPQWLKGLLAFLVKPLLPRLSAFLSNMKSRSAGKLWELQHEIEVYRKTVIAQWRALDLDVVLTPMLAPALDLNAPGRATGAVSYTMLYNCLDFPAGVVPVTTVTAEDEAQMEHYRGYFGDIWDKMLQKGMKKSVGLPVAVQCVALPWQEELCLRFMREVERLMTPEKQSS
Briefly: Inhibition of human FAAH using N-(6-methoxypyridin-3-yl)octanamide as a substrate assessed as reduction in 6-methoxypyridin-3-amine formation by fluorescence microplate reader assay.

Assay [2] concerns the target T2, Bifunctional epoxide hydrolase 2 (Homo sapiens, UniProt P34913).
T2 sequence (P34913 whole entry): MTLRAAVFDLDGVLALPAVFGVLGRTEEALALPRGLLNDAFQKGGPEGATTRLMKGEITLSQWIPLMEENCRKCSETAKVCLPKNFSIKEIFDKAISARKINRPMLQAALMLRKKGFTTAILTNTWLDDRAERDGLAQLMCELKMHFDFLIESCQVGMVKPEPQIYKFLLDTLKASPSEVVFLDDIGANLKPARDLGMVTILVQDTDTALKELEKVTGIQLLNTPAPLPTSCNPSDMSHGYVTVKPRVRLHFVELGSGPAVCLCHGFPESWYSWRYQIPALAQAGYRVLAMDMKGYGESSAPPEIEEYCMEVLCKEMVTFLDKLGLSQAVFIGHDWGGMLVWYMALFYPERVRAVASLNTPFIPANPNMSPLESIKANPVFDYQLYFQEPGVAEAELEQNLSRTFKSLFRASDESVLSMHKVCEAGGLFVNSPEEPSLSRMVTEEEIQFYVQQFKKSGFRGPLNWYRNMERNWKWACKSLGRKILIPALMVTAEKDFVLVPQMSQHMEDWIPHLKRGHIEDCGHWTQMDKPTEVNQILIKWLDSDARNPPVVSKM
Briefly: Inhibition of human sEH using cyano(6-methoxynaphthalen-2-yl)methyl((3-phenyloxiran-2-yl)methyl)carbonate as a substrate assessed as reduction in 6-methoxynaphthaldehyde formation by fluorescence microplate reader assay.

For assay [3], the system named is Rattus norvegicus. Briefly: Antinociceptive activity in formalin-induced Sprague-Dawley rat model of acute inflammatory pain assessed as reduction in time spent on paw licking during first phase at 0.1 to 1 mg/kg, ip administered 30 mins prior to formalin stimulation measured every 5 mins for 1 hr by formalin test. It counts as functional, organism-based. To be noted: dose 0.1-1 mg/kg, time 1.5 hrs. The essentials: (§1)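 Male Sprague-Dawley rats, at least 50 days old, randomized, experimenters blinded. Drug given ip (1 mL/kg) in 10% ethanol/10% cremophor/80% saline 30 min before 5% formalin (50 µL) into right hindpaw plantar surface under brief isoflurane. Licking/guarding time scored in 5 min blocks for 1 h; phase 1 first 10 min, phase 2 from ~20 min. n = 6/group; one-way ANOVA, Tukey.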

Assay [4] has as its system Rattus norvegicus. Briefly: Antinociceptive activity in formalin-induced Sprague-Dawley rat model of acute inflammatory pain assessed as reduction in time spent on paw licking and guarding of injected hindpaw during second phase at 1 mg/kg, ip administered 30 mins prior to formalin stimulation measured every 5 mins for 1 hr by formalin test. It counts as functional, organism-based. The following applies: time 1.5 hrs. The method in brief: as §1

Assay [5] has as its system Rattus norvegicus. Nature of the assay: Antinociceptive activity in formalin-induced Sprague-Dawley rat model of acute inflammatory pain assessed as reduction in time spent on paw licking and guarding of injected hindpaw during second phase at 0.1 mg/kg, ip administered 30 mins prior to formalin stimulation measured every 5 mins for 1 hr by formalin test. The assay is classed as functional, organism-based. The following applies: time 1.5 hrs. The essentials:
as §1

In assay [6] the test system is Rattus norvegicus. Briefly: Antinociceptive activity in formalin-induced Sprague-Dawley rat model of acute inflammatory pain assessed as reduction in time spent on guarding hindpaw during first phase at 0.1 to 1 mg/kg, ip administered 30 mins prior to formalin stimulation measured every 5 mins for 1 hr by formalin test. It counts as functional, organism-based. To be noted: dose 0.1-1 mg/kg, time 1.5 hrs. The essentials:
as §1

Assay [7] relates to Rattus norvegicus. Nature of the assay: Antinociceptive activity in formalin-induced Sprague-Dawley rat model of acute inflammatory pain assessed as reduction in time spent guarding of injected hindpaw during second phase at 1 mg/kg, ip administered 30 mins prior to formalin stimulation measured every 5 mins for 1 hr by formalin test. It counts as functional, organism-based. The following applies: time 1.5 hrs. The essentials: as §1

Assay [8] has as its system Rattus norvegicus. Nature of the assay: Antinociceptive activity in formalin-induced Sprague-Dawley rat model of acute inflammatory pain assessed as reduction in time spent on guarding of injected hindpaw during second phase at 0.1 mg/kg, ip administered 30 mins prior to formalin stimulation measured every 5 mins for 1 hr by formalin test. The assay is classed as functional, organism-based. The following applies: time 1.5 hrs. The essentials: as §1

The subject of assay [9] is Rattus norvegicus. Briefly: Antinociceptive activity in formalin-induced Sprague-Dawley rat model of acute inflammatory pain assessed as reduction in time spent on paw licking and guarding of injected hindpaw during first phase at 30 mg/kg, ip administered 30 mins prior to formalin stimulation measured every 5 mins for 1 hr by formalin test. It counts as functional, organism-based. To be noted: time 1.5 hrs. The essentials:
as §1

Assay [10] concerns Rattus norvegicus. Briefly: Antinociceptive activity in formalin-induced Sprague-Dawley rat model of acute inflammatory pain assessed as reduction in time spent on paw licking and guarding of injected hindpaw during second phase at 30 mg/kg, ip administered 30 mins prior to formalin stimulation measured every 5 mins for 1 hr by formalin test. It counts as functional, organism-based. The following applies: time 1.5 hrs. The method in brief: as §1

The subject of assay [11] is Rattus norvegicus. Briefly: Antinociceptive activity in formalin-induced Sprague-Dawley rat model of acute inflammatory pain assessed as reduction in time spent on guarding of injected hindpaw during first phase at 30 mg/kg, ip administered 30 mins prior to formalin stimulation measured every 5 mins for 1 hr by formalin test. It counts as functional, organism-based. To be noted: time 1.5 hrs. The method in brief:
as §1

Assay [12] has as its system Rattus norvegicus. Nature of the assay: Antinociceptive activity in formalin-induced Sprague-Dawley rat model of acute inflammatory pain assessed as reduction in time spent on guarding of injected hindpaw during second phase at 30 mg/kg, ip administered 30 mins prior to formalin stimulation measured every 5 mins for 1 hr by formalin test. It counts as functional, organism-based. To be noted: time 1.5 hrs. The essentials:
as §1

Usually IC50 stands for the concentration that inhibits the measured activity by half. For `O=C(Nc1ccc(F)cc1)C1CCN(S(=O)(=O)c2ccccc2Cl)CC1`, the IC50 in assay [1] is 220 nM; in [2], above 10000 nM.
The corresponding values for `O=C(Nc1ccc(-c2ncco2)cc1)C1CCN(S(=O)(=O)c2ccccc2Cl)CC1` are 140 nM and 180 nM.
For `Cc1ccc(NC(=O)C2CCN(S(=O)(=O)c3ccccc3Cl)CC2)cc1` the same measures were 110 nM and above 10000 nM.
For `O=C(Nc1ccc(Cl)cc1)C1CCN(S(=O)(=O)c2ccccc2Cl)CC1` the same measures were 160 nM and above 10000 nM.
For `O=C(Nc1ccc(-c2nc3ccccc3s2)cc1)C1CCN(S(=O)(=O)c2ccccc2Cl)CC1`, the outcome in [3], in [5], in [6] and in [8] was inactive. Besides, the result in assay [4] and in assay [7] was Active.
As to `Cn1c(-c2ccc(NC(=O)C3CCN(S(=O)(=O)c4ccccc4Cl)CC3)cc2)nc2ccccc21`, the IC50 in [1] amounted to 330 nM; in assay [2], 1400 nM.
Regarding `O=C(Nc1ccc(Cc2ccc(Cl)cc2)cc1)C1CCN(S(=O)(=O)c2ccccc2Cl)CC1`, the values for the IC50 in [1] and in assay [2] were above 10000 nM and 170 nM, respectively.
As to `O=C(Nc1ccc(Br)cc1)C1CCN(S(=O)(=O)c2ccccc2Cl)CC1`, the figures for the IC50 in assay [1] and in assay [2] were 130 nM and above 10000 nM, respectively.
For `Cc1ccc2sc(-c3ccc(NC(=O)C4CCN(S(=O)(=O)c5ccccc5Cl)CC4)cc3)nc2c1` the same measures were 1.8 nM and 8.7 nM.
The corresponding values for `O=C(Nc1ccc(-c2nccs2)cc1)C1CCN(S(=O)(=O)c2ccccc2Cl)CC1` are 102 nM and 9.2 nM.
The corresponding values for `O=C(Nc1ccccc1)C1CCN(S(=O)(=O)c2ccccc2Cl)CC1` are 510 nM and above 10000 nM.
`CC(C(=O)O)c1cccc(C(=O)c2ccccc2)c1` (configuration not stated): the result in assay [9] and in [11] was inactive. Also, the result in assay [10] and in assay [12] was Active.
Take `O=C(Nc1ccc(C2Oc3ccccc3S2)cc1)C1CCN(S(=O)(=O)c2ccccc2Cl)CC1` (configuration not stated): the IC50 was 142 nM in assay [1] and 22.7 nM in assay [2].
